The source of these data is PMC3466390 (Biomaterials, 2012).

“Also recorded” adds a separate entry of the source.

One series has as its system E. coli (ATCC 25922). The experiment in a line: Antibacterial assay on hydrogel surfaces. As to conditions: 0.5, 1, 1.5 and 2 wt% hydrogels, 10^5 CFU/dm^2, 24 h, 37°C, n=3. Type of series: cell-based, Escherichia coli. An outline of the steps:
(§1)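 Gels (0.5–2 wt%) formed in wells by mixing peptide stocks in sterile water 1:1 with BTP buffer (100 mM, 300 mM NaCl, pH 7.4). They were held 3 h at 37°C, then equilibrated overnight under BTP (50 mM, 150 mM NaCl, pH 7.4), and the buffer was removed. Bacteria were grown overnight on blood agar, applied at 10^4 CFU/mL in TSB, and incubated 24 h at 37°C, with bare plastic as control. After a TSB wash, OD625 of the overlying solution was corrected for dilution and scattering. % non-viable = [1 − OD surface/OD control]×100; triplicate.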

Another series relates to S. aureus (ATCC 25923). Briefly: Antibacterial assay on hydrogel surfaces. Type of series: cell-based, Staphylococcus aureus. Particulars: 0.5, 1, 1.5 and 2 wt% hydrogels, 10^5 CFU/dm^2, 24 h, 37°C, n=3. An outline of the steps: as §1
In series [1] the test system is human red blood cells (hRBCs). The format is cell-based.
Series [2] can be described thus: CD spectroscopy of folding and self-assembly. The format is physicochemical. An outline of the steps: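 Peptides were measured at 1 wt% in chilled water, or as chilled 2 wt% aqueous stock mixed 1:1 with BTP stock (100 mM, 300 mM NaCl, pH 7.4) and left to gel in the cell. Scans ran 200–260 nm at 37°C in a 0.1 mm quartz cell. Mean residue ellipticity was [θ] = (θobs/10lc)/r.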

In series [3] the test system is P. aeruginosa (ATCC 27853). Briefly: Antibacterial assay on hydrogel surfaces. Type of series: cell-based, Pseudomonas aeruginosa. As to conditions: 10^5 CFU/dm^2, 24 h, 37°C, n=3. An outline of the steps: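 Peptide stocks in sterile water were mixed 1:1 with BTP (100 mM, 300 mM NaCl, pH 7.4) to gel, held 3 h at 37°C, then equilibrated overnight under BTP (50 mM, 150 mM NaCl, pH 7.4), which was then removed. Blood-agar-grown bacteria (18-20 h) at 10⁴ CFU/mL in TSB were applied to the gel surface for 24 h at 37°C. OD625 was compared with bare polystyrene: % non-viable = [1 − OD surface/OD control]×100.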

The next series deals with P. aeruginosa. Type of series: cell-based.
The subject of series [4] is E. coli. Briefly: Atomic force microscopy imaging of bacteria on gel. The format is cell-based, Escherichia coli. As to conditions: 2 wt% hydrogel, 2 h incubation, 37°C.
Series [5] relates to E. coli. Briefly: Antibacterial assay in the presence of Ca2+. Type of series: cell-based, Escherichia coli. Particulars: 1 wt% hydrogel, 0, 0.1, 1, 10 and 20 mM Ca2+, 37°C, CFU count, n=3.
Another series has as its system S. aureus. The experiment in a line: Antibacterial assay in the presence of Ca2+. The format is cell-based, Staphylococcus aureus. Particulars: 1 wt% hydrogel, 0, 0.1, 1, 10 and 20 mM Ca2+, 37°C, CFU count, n=3.
The nature of series [6]: Oscillatory rheology of hydrogels. The format is physicochemical. Particulars: 1 wt% gel, 0.2% strain. An outline of the steps: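 A 2 wt% peptide solution in chilled water was mixed with an equal volume of BTP (100 mM, 300 mM NaCl, pH 7.4). It was loaded on a 25 mm parallel plate at 5°C with a 0.5 mm gap, then ramped to 37°C over 100 s. G′ and G″ were followed by a 1 h time sweep at 6 rad/s and 0.2% strain. For recovery, 1000% strain was applied for 30 s at 6 rad/s, followed by a second 1 h sweep.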

As to VRVRVRVRV^DPPTRVRVRVRV-NH2 [PEP8R], the “antibacterial activity of hydrogel surface against E. coli, in words” value with E. coli (ATCC 25922) was “capable of inhibiting both E. coli and S. aureus proliferation, irrespective of the peptide weight percentage used”. Also, the “antibacterial activity of hydrogel surface against S. aureus, in words” value with S. aureus (ATCC 25923) is “capable of inhibiting both E. coli and S. aureus proliferation, irrespective of the peptide weight percentage used”. Also, the hemolytic activity entry in [1] is listed as “about 25%”. Further, in series [1], the “hemolytic activity as a function of wt%” value is “decreases in a concentration dependent manner”. Also, the “folding/assembly state by CD” value was “folded and assembled into β-sheet structures” in series [2] (1 wt% peptide in BTP buffer with NaCl, pH 7.4, 37°C); “unfolded peptide” in series [2] (1 wt% peptide in water, 37°C).

On to VKVRVRVRV^DPPTRVRVRVKV [PEP6R], for which the “antibacterial activity of hydrogel surface against E. coli, in words” value in the series with E. coli (ATCC 25922) was “inhibit E. coli and S. aureus proliferation at all weight percentages; also recorded: quantitatively kills E. coli at all weight percents tested”. For the same substance, the “antibacterial activity of hydrogel surface against S. aureus, in words” value with S. aureus (ATCC 25923) is “inhibit E. coli and S. aureus proliferation at all weight percentages”. The results for the “antibacterial activity of hydrogel surface against P. aeruginosa, in words” value in [3] (0.5 wt% hydrogel), in series [3] (1.5 wt% hydrogel) and in series [3] (2 wt% hydrogel) were “only marginally active”, “extremely potent” and “extremely potent”, respectively. For the same substance, the hemolytic activity entry in [1] is reported as “low hemolytic activity”. Further, in the series with P. aeruginosa, the “live-dead result at the gel surface (cytostatic or cytotoxic)” value is “cytotoxic”. Further, the “live-dead result at the gel surface, short incubation, compared with 24 h” value in the series with P. aeruginosa (2 wt% hydrogel, 2 h incubation) is listed as “identical”. Also, the “morphology of E. coli on gel surface by AFM” value in the series on E. coli [4] was “membrane surface has collapsed and appears highly punctated”. Also, the “antibacterial activity (percent non-viable bacteria) in the presence of Ca2+” value in the series with E. coli [5] and in the series with S. aureus was “progressively attenuated with increasing concentrations of Ca^2+” throughout. The “storage modulus (G')” value in series [6] (50 mM BTP, 150 mM NaCl, pH 7.4, 37°C, after 1 h, 6 rad/s) was “increase in mechanical rigidty”. Moreover, the “recovery of initial mechanical rigidity after shear-thinning” value in series [6] (37°C, 1000% strain for 30 s, then 1 h at 6 rad/s) is “about 90%”.
